Screening results deposited in PubChem by Sanford-Burnham Center for Chemical Genomics.
EBI2 block – antagonists of human EBI2 receptor; EBI2 beta-arrestin recruitment, luminescence, 7a,25-OHC stimulated; AID 651636; inhibition, % at 5 µM; 360,000 tested, 0.81% active; in the data active = inhibition above about 38%;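 also: enzyme fragment complementation signal reports receptor beta-arrestin coupling in cells; 0% = agonist plus DMSO wells and 100% = wells without agonist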
CXCR6 inh – CXCR6 (human) receptor inhibition; O00574; CHO-K1 PathHunter CXCR6 beta-arrestin, luminescence; inhibition, % at 20 µM; 360,000 tested, 0.36% active; AID 602244; in the data active = inhibition above about 34%, passing the limit was not always enough;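 also: antagonist mode with CXCL16 agonist at 10 nM final; 0% = 10 nM CXCL16 with DMSO and 100% = unstimulated wells without agonist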
Target sequence (O00574 whole entry, looked up): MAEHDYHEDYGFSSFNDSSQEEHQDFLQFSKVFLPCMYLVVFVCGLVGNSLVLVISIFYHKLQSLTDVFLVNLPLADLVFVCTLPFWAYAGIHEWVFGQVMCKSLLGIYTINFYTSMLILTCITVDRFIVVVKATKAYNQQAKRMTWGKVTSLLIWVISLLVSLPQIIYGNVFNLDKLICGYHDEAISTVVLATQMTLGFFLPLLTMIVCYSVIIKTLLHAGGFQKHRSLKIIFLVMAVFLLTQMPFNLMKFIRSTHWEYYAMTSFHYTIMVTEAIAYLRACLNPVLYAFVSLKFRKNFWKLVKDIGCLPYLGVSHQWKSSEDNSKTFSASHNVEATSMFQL
APJ agonist – activates the human apelin receptor APJ; CHO-K1 APJ PathHunter beta-arrestin, luminescence; 0% DMSO wells, 100% apelin; AID 2520; 330,000 tested, 0.11% active; P35414; activation, % at 20 µM;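 active = activation more than six SD over the plate average, tested at 20 µM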;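 also: 0% = DMSO alone and 100% = apelin-13 at 10 nM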
Target sequence (P35414 whole entry, looked up): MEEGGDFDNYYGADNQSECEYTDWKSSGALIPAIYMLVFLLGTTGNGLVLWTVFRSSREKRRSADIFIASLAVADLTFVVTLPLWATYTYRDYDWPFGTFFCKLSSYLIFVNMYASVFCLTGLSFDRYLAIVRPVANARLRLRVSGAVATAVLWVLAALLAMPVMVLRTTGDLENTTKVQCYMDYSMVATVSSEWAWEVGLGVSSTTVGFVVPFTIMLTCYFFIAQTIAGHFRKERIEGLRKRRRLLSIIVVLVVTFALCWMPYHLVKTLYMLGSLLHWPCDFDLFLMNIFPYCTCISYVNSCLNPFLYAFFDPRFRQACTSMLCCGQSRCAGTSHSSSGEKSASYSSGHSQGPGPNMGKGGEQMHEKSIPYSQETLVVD
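Test system: CHO-K1 APJ beta-arrestin complementation cell line. Amount: cell density 1000 per well. Controls: DMSO negative, 10 nM Apelin-13 positive. Signal: luminescent beta-gal fragment complementation, chemiluminescent substrate. Read-out basis: agonist-driven arrestin binding to APJ. Timing: compound stimulation 90 min at 25 °C, detection 60 min.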
APJ antag – antagonists of human APJ apelin receptor | P35414 | CHO-K1 APJ beta-arrestin complementation, luminescence | inhibition, % at 20 µM | 330,000 tested, 0.32% active;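 active = inhibition above about 40% at 20 µM, limit read from the data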;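 also: cells challenged with 10 nM apelin-13 agonist together with compound; plate controls were apelin-13 plus DMSO wells for no effect and DMSO wells lacking apelin-13 for full effect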
CCR6 antagonist – antagonists of human CCR6 receptor; P51684; CHO-K1 CCR6 PathHunter beta-arrestin, luminescence, CCL20-stimulated; inhibition, % at 20 µM; 340,000 tested, 0.49% active; AID 493098;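 active = compounds whose inhibition of the agonist-driven luminescence signal at 20 µM reaches about 50%, limit read from the data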;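 also: cells stimulated with CCL20 at 14 nM final; plate controls were DMSO with CCL20 for no effect and DMSO without agonist for full effect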
EBI2 antag conf – confirmation of human EBI2 receptor antagonists. 2,400 tested, 29% active. shares compounds with EBI2 block. EBI2 beta-arrestin luminescence, 7a,25-OHC antagonism. inhibition, % at 5 µM. AID 651997;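 active = inhibition of at least 50%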
EBI2 ag – EBI2 agonism counter-screen. shares compounds with EBI2 block. EBI2-expressing cells, agonist mode, luminescence, 60 min; 0% vehicle, 100% 7α,25-dihydroxycholesterol control. activation, % at 5 µM. 2,400 tested, under 10 active. AID 652000;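 active = activation of at least 50%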
bGal cs – beta-galactosidase inhibition counter-screen. shares compounds with EBI2 block. purified beta-galactosidase, luminescent Galacton Star, 15 min. inhibition, % at 5 µM. 2,400 tested, 1% active;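 active = replicate-average signal at least 3 plate SD below neutral wells, shown as high inhibition, flagging enzyme-inhibiting false positives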;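 also: 0% = DMSO wells with enzyme and 100% = wells lacking enzyme; higher means stronger loss of beta-gal luminescence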
An asterisk follows results filed as active; · = no result shown. Sampled rows, rich in hits. Any-hit rate of the full collection: about 1.5%.

SMILES	EBI2 block	CXCR6 inh	APJ agonist	APJ antag	CCR6 antagonist	EBI2 antag conf	EBI2 ag	bGal cs
COc1cccc(CN2CCN(C(=O)c3ccc(-c4ccccc4)cc3)CC2)c1	77.5*	13.3	-2.2	-6.7	-5.3	44.9	0.6	9.2
Cc1ccc(C(C)C)c(OCCNC(=O)c2cncc(Br)c2)c1	49.6*	-7.9	-2.8	-28.6	15.5	27.2	-2.0	-4.0
COc1ccccc1/C=C/C(=O)N1CCN(S(=O)(=O)c2cc(C)ccc2C)CC1	85.3*	0.7	-5.3	9.3	7.5	76.0*	-1.4	-19.7
Cc1cc(C)c2[nH]c(O)c(N=NC(=S)NCC3CCCO3)c2c1 (stereo not drawn)	6.9	17.9	1.7	23.4	21.7	·	·	·
CSc1n[nH]c(NC2=CC(=O)CCC2)n1	-6.5	-10.7	6.8	20.6	-42.6	·	·	·
O=C1C=C(Nc2ccc(Cl)cc2)CC(c2ccc(Cl)cc2)C1 (stereo not drawn)	80.9*	-6.4	-3.7	17.8	18.5	82.4*	0.6	-0.6
CC(=O)N1N=C(c2ccccc2)CC1c1cccc([N+](=O)[O-])c1 (stereo not drawn)	21.4	34.5	-6.4	39.2	45.8	·	·	·
Cc1cccc(C(=O)N2CCC(c3nc(-c4ccc(S(=O)(=O)N5CCOCC5)cc4)no3)CC2)c1	78.6*	0.5	-3.5	-8.3	10.9	53.7*	1.8	1.9
O=C(O)c1cc2cc(Cl)ccc2[nH]1	0.8	6.7	·	·	-9.5	·	·	·
Cc1csc(NC(=O)CSc2ccc3nnc(CCNS(=O)(=O)c4ccccc4)n3n2)n1	3.3	-0.6	0.4	5.2	-11.4	·	·	·
COc1cccc(Oc2cnc(N)nc2-c2ccc(OC)cc2O)c1	52.5*	-0.5	-9.6	-7.0	-14.2	48.0	2.6	5.6
N#C/C(=C/c1ccc2c(c1)OCO2)C(=O)NCCc1c[nH]c2ccccc12	50.7*	3.1	-0.4	7.2	13.3	44.1	0.5	8.8
O=C(c1cccc(C(=O)N2CCN(c3ccccc3F)CC2)c1)N1CCN(c2ccccc2F)CC1	-2.9	6.0	4.0	-14.2	-2.8	·	·	·
COc1ccc(C(=O)N2CCN(c3nc(C4CC4)nc4sc(C)c(C)c34)CC2)cc1	49.1*	6.3	-1.7	-1.0	8.9	18.8	0.2	1.4
O=C(Nc1ccccc1)N1CCC(c2nc(-c3ccc(S(=O)(=O)N4CCOCC4)cc3)no2)CC1	44.7*	-1.4	-4.1	16.0	0.1	27.2	0.0	11.0
CCN1CCN(C(=O)c2cc3cc(Cl)ccc3[nH]2)CC1	83.7*	-3.8	-4.8	12.5	2.9	66.7*	0.6	8.2
O=C1CCN(Cc2ccccc2)C=C1c1ccc(Br)cc1	84.5*	-8.2	-0.3	7.5	22.1	66.7*	-0.5	-5.6
CCOC(=O)C1=C(C)N(C)C(=O)NC1c1c(C)nn(-c2ccc(C)cc2)c1Cl (stereo not drawn)	-7.1	2.8	-3.0	2.2	10.4	·	·	·
O=C(c1ccccc1)N1CCC(c2nc(-c3ccc(S(=O)(=O)N4CCOCC4)cc3)no2)CC1	21.2	7.9	-2.3	21.4	-2.4	·	·	·
COc1ccc(C2C(C#N)=C(N)Oc3c2ccc2cccnc32)cc1OC (stereo not drawn)	4.0	-1.9	-0.4	-1.0	3.5	·	·	·
COc1ccc(-n2c(N)c(C(=O)NCc3ccco3)c3nc4ccccc4nc32)cc1	18.6	3.1	-1.6	3.9	15.5	·	·	·
COc1ccc(OCCNC(=O)c2ccc3nc(C)c(N(C)Cc4ccc(NC(C)=O)cc4)n3c2)cc1	55.1*	-2.3	·	·	·	16.3	-2.1	-8.8
Cc1cccc(C)c1N1CCN(C(=O)Nc2ccc3c(c2)OCCO3)CC1	63.9*	-4.5	0.6	-5.2	8.2	54.4*	0.1	6.7
Cn1cc(/C=C(\NC(=O)c2ccccc2)C(=O)NCCCn2ccnc2)c2ccccc21	-11.5	0.5	·	·	·	·	·	·
COc1ccc(-c2nc(N)ncc2Oc2ccccc2Br)c(O)c1	61.8*	-1.1	-0.4	-3.4	9.7	23.4	0.4	4.1
SMILES	EBI2 block	CXCR6 inh	APJ agonist	APJ antag	CCR6 antagonist	EBI2 antag conf	EBI2 ag	bGal cs
CCCC(=O)NCCCCNC(=O)CCC	0.6	-5.0	-1.5	3.6	-37.2	·	·	·
Cc1ccc(C)c(S(=O)(=O)N2CCN(C(=O)CCC(=O)c3cc(C)sc3C)CC2)c1	78.2*	-2.4	-3.9	-0.8	10.3	50.8*	4.3	2.7
CC1(C)CC(=O)C2=C(C1)OC1=C(C(=O)CC(C)(C)C1)C2c1ccc(O)c([N+](=O)[O-])c1	-2.8	14.7	-6.1	23.7	22.1	·	·	·
COc1ccc(Cn2c(=O)c3[nH]cnc3n(-c3ccccc3C)c2=O)cc1	-11.9	-0.1	-3.3	2.8	4.8	·	·	·
O=C(/C=C/c1ccc(Cl)cc1)N1CCOCC1	50.2*	2.9	-4.7	8.0	14.6	30.0	-1.2	-10.0
S=C(Nc1ccccc1)Nc1nc2ccccc2n1CCOc1ccc(Br)cc1	-0.4	7.6	3.1	0.3	-7.3	·	·	·
O=C(Nc1cccc(C(F)(F)F)c1)N1CCC(c2nc(-c3ccc(F)cc3)no2)CC1	42.5*	-22.2	-3.2	-29.6	-2.9	6.4	-0.9	-10.7
CC(OC(=O)CNC(=O)c1ccc2ccccc2c1)C(=O)N(C)C1CCCCC1 (stereo not drawn)	50.4*	11.1	-5.2	17.5	13.7	24.8	-1.1	-10.5
CCOc1ccc(-c2nc(N)nc(C)c2-c2ccc(Cl)cc2)c(O)c1	54.5*	-6.5	-1.6	-5.6	-3.1	34.6	-0.2	0.1
Cc1ccc(N(CC(=O)NC2CCCC2)C(=O)CCC(=O)Nc2nccs2)cc1C	-0.3	-6.6	-3.6	-6.2	14.2	·	·	·
CN(NC(=S)Nc1ccc(OC(F)F)cc1)C(=S)Nc1ccc(OC(F)F)cc1	42.8*	1.5	-4.7	20.3	19.9	16.7	1.7	6.3
CCOc1cccc(C(=O)Nc2cccc(C(=O)NC(C)(C)C)c2)c1	-9.9	-5.4	-1.1	-2.4	11.6	·	·	·
CC(=NNC(=O)c1ccncc1)c1cccc(Br)c1	-0.3	-0.1	·	·	1.5	·	·	·
Oc1ccc(Cl)cc1/C=C/c1ccc2cccc(O)c2n1	5.4	6.2	0.7	-71.2	13.4	·	·	·
Cc1cc(Sc2ncnc(N)c2[N+](=O)[O-])ncn1	0.6	26.6	-2.4	34.6	28.7	·	·	·
CC(C)N(C(=O)COC(=O)c1ccccc1C(=O)c1ccc(Cl)c([N+](=O)[O-])c1)C(C)C	46.4*	20.0	-2.1	5.6	26.6	37.5	-0.1	7.9
CCCOc1ccc(Oc2nc(-c3ccncc3)nc3ccccc23)cc1	49.8*	1.7	-1.2	-1.0	16.0	-1.1	-1.0	-12.9
Cc1nc(CS(=O)(=O)c2ccc(Cl)cc2)cc(Sc2ccc(Cl)cc2)n1	73.2*	-1.2	-5.3	0.0	0.5	62.4*	-0.2	11.2
Cc1ccc(C)c(S(=O)(=O)N2CCN(C(=O)CNC(=O)c3ccc4ccccc4c3)CC2)c1	62.8*	8.2	0.4	6.9	11.6	50.0	0.8	3.5
